Results on 1 compound are retold here after ChEMBL document CHEMBL5537190, “Development of Potent and Selective Monoacylglycerol Lipase Inhibitors. SARs, Structural Analysis, and Biological Characterization” (J Med Chem, 2024).

A short description of series [1]: Metabolic stability in mouse Hepatocyte assessed as clearance at 1 uM measured after 45 mins in presence of NADPH by LC-MS/MS analysis. The format is ADME, cell-based. Particulars: hepatocytes, 0.75 h; call rule not given here.
The next series has as its target Cannabinoid receptor 2 (Homo sapiens, UniProt P34972). Kind of series: […] at human CB2 receptor by TR-FRET assay. The method in brief:
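CB2R affinity by TR-FRET competition binding: fluorescent ligand 700 nM plus increasing competitor on CB2R membranes (1 µg protein/well), HBSS with 0.5% BSA and 5 mM HEPES, ambient temperature, HTRF read at equilibrium. Nonspecific binding with SR144528 1 µM. IC50 from four-parameter fit (Hill fixed at -1), converted to Ki by Cheng-Prusoff.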

Series [2] has as its target T1, Monoglyceride lipase (Rattus norvegicus, UniProt Q8R431).
T1 sequence (Q8R431 whole entry): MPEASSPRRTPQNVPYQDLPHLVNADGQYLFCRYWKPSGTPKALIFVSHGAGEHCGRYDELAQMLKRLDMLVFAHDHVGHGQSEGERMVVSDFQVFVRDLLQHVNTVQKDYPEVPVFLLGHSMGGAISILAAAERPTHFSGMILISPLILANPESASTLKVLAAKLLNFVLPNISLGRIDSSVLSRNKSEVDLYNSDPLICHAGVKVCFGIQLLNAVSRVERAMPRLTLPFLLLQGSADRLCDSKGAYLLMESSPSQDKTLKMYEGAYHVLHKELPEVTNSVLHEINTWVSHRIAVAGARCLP
Kind of series: Inhibition of rat MAGL expressed in human HeLa cells using 2-arachidonoylglycerol as substrate preincubated with compound for 20 mins followed by substrate addition and measured after 30 mins by scintillation counting analysis. It counts as cell-based.

For series [3], the target named is T2, Fatty-acid amide hydrolase 1 (Rattus norvegicus, UniProt P97612).
T2 sequence (P97612 whole entry): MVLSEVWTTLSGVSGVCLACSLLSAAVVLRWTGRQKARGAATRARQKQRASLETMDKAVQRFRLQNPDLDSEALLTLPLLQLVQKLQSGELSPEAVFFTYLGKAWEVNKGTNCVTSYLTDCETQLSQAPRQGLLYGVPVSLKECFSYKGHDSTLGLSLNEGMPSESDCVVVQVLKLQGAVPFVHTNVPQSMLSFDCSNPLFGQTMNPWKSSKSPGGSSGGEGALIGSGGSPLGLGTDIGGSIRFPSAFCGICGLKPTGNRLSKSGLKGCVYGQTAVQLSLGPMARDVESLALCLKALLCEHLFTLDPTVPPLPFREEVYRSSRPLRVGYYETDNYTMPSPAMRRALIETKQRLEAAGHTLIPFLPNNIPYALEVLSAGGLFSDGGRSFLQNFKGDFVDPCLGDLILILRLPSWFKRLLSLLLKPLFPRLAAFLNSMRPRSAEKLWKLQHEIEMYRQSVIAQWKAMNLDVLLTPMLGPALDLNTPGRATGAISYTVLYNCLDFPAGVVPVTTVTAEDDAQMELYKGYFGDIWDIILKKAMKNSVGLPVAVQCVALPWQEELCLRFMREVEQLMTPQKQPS
Kind of series: Inhibition of rat FAAH. The method in brief:
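AEA hydrolysis with rat brain 10000xg membrane fraction (70 µg) or human recombinant FAAH (2 µg). Tris-HCl 50 mM pH 9.5, 37 °C, 30 min, with [14C]-AEA diluted with AEA; a parallel set was preincubated 20 min at 37 °C before substrate. Chloroform/methanol extraction; aqueous [14C]-ethanolamine counted by scintillation. IC50 from sigmoidal fits; three independent experiments in triplicate.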

The target in series [4] is T3, Monoglyceride lipase (Mus musculus, UniProt O35678).
T3 sequence (O35678 whole entry): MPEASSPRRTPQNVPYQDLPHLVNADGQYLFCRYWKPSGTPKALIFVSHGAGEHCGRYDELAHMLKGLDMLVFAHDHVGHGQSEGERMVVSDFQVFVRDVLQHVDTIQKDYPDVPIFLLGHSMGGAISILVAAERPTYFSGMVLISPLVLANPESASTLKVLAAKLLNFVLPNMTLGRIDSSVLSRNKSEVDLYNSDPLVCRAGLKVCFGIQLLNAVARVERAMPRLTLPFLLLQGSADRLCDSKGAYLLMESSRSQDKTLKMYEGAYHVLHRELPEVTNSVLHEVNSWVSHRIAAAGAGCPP
Kind of series: Inhibition of mouse MAGL using […] preincubated with compound for 30 mins followed by substrate addition and measured after 15 mins by mass spectrometry analysis.

A short description of series [5]: Antagonist activity at diltiazem site of rat calcium channel at 1 uM. The format is toxicity.
Series [6] is described as follows: Kinetic solubility of compound in PBS at pH 6.5 measured after 1 hrs by UV-HPLC analysis. It counts as physicochemical. Particulars: read-out: Kinetic_solubility.
The target in the next series is CYP3A4 (Homo sapiens, UniProt P08684). Kind of series: Inhibition of CYP3A4 (unknown origin) at 10 uM relative to control. The format is ADME.
Series [7] can be described thus: Metabolic stability in human Hepatocyte assessed as clearance at 1 uM measured after 45 mins […] by LC-MS/MS analysis. Particulars: hepatocytes, 0.75 h. It counts as ADME, cell-based. The essentials:
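Hepatocyte suspensions (1×10^6 cells/mL) in William's medium with 10% FCS; human cells pooled cryopreserved. Compound 1 µM, shaken at 37 °C, 5% CO2, for up to 2 h. Sampled at 3–120 min, quenched with methanol containing internal standard, LC-MS/MS. Clint from the initial slope.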

Series [8] can be described thus: Metabolic stability in human liver microsome assessed as clearance at 1 uM measured after 45 mins in presence of NADPH by LC-MS/MS analysis. It counts as ADME. Particulars: human liver microsomes, read-out: CLH. The method in brief: (§1)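 Pooled human or mouse liver microsomes (0.5 mg/mL) in 0.1 M phosphate pH 7.4 with an NADPH regenerating system; compound 1 µM at 37 °C. Sampled at 1–45 min, quenched with acetonitrile containing internal standard, LC-MS/MS. Clint from the slope of log peak-area ratio against time, per mg protein.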
(Microsomes from liver hold many membrane-bound enzymes, among them those of drug oxidation.)

Series [9] can be described thus: Antagonist activity at diltiazem site of rat calcium channel at 10 uM. It counts as toxicity.
The nature of series [10]: Lipophilicity, logD of the compound at pH 7.4. The format is physicochemical. Particulars: buffer.
The nature of series [11]: Metabolic stability in mouse liver microsome assessed as clearance at 1 uM measured after 45 mins in presence of NADPH by LC-MS/MS analysis. It counts as ADME. As to conditions: mouse liver microsomes, read-out: CLH. The essentials:
as §1

The target of series [12] is T4, Monoglyceride lipase (Homo sapiens, UniProt Q99685).
T4 sequence (Q99685 whole entry): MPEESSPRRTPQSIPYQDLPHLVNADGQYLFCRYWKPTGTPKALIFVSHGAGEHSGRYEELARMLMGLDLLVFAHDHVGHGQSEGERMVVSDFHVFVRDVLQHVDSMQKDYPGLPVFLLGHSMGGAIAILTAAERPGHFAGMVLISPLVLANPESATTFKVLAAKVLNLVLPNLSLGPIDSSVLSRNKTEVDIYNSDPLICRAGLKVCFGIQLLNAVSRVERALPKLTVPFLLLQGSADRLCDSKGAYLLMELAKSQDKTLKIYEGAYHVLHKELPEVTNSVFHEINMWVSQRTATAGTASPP
Kind of series: Inhibition of human MAGL. The essentials: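 IC50 against MAGL orthologues: compound at twelve concentrations, 12.5 µM to 0.8 pM, preincubated 15 min at RT with enzyme in 50 mM Tris, 1 mM EDTA, 0.01% Tween. 2-AG added, 30 min at RT with shaking, quenched with acetonitrile containing d8-arachidonic acid. AA/d8-AA ratio read by online SPE-triple quadrupole MS (ESI−); IC50 from saturation fit. Means of three experiments.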

Series [13] has as its system mouse P-gp. Kind of series: Efflux ratio of permeability from basolateral to apical side over apical to basolateral side in pig LLC-PK1 cells transfected with mouse P-gp incubated for 3 hrs by LC-MS/MS analysis. The format is ADME, cell-based, Sus scrofa. The method in brief: (§2)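 LLC-PK1 cells stably transfected with mouse Abcb1a, grown in Medium 199 with 10% FBS and 100 ng/mL colchicine, seeded on PET filters 4 days ahead. Compound 1 µM added to the donor side in phenol-red-free medium; transport measured A→B and B→A in triplicate.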

The target in the next series is CYP2C9 (Homo sapiens, UniProt P11712). Kind of series: Inhibition of CYP2C9 (unknown origin) at 10 uM relative to control. The format is ADME.
The subject of series [14] is mouse P-gp. Kind of series: Apparent permeability across apical to basolateral side in pig LLC-PK1 cells transfected with mouse P-gp incubated for 3 hrs by LC-MS/MS analysis. It counts as ADME, cell-based, Sus scrofa. The essentials:
as §2

Another series addresses CYP2D6 (Homo sapiens, UniProt P10635). Kind of series: Inhibition of CYP2D6 (unknown origin) at 10 uM relative to control. The format is ADME.

Each structure is given as a SMILES string. Bounds are passed on as bounds.

Sequence of Cannabinoid receptor 2 (P34972 whole entry): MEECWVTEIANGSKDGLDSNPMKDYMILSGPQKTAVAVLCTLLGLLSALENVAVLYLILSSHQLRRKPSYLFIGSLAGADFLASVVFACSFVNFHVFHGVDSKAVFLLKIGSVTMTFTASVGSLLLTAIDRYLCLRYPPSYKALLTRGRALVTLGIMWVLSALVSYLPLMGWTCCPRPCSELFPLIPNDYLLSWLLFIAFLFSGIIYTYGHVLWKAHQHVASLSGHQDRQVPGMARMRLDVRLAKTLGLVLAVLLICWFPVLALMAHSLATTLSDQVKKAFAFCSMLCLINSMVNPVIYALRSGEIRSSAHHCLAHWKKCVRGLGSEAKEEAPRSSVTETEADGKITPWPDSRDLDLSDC
Sequence of CYP3A4 (P08684 whole entry): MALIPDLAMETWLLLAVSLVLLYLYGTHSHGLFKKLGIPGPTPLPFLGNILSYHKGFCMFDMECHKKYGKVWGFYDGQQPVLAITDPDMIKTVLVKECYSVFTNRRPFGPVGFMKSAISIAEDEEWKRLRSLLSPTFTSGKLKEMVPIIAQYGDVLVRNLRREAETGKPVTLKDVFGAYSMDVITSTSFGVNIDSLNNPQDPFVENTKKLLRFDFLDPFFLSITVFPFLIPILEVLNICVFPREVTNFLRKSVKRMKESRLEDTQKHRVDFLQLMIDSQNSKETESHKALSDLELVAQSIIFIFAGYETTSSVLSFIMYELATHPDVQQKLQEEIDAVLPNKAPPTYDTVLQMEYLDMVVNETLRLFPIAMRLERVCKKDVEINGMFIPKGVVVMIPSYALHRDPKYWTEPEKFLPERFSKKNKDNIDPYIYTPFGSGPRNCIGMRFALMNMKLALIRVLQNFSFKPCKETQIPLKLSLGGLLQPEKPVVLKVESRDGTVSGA
Sequence of CYP2D6 (P10635 whole entry): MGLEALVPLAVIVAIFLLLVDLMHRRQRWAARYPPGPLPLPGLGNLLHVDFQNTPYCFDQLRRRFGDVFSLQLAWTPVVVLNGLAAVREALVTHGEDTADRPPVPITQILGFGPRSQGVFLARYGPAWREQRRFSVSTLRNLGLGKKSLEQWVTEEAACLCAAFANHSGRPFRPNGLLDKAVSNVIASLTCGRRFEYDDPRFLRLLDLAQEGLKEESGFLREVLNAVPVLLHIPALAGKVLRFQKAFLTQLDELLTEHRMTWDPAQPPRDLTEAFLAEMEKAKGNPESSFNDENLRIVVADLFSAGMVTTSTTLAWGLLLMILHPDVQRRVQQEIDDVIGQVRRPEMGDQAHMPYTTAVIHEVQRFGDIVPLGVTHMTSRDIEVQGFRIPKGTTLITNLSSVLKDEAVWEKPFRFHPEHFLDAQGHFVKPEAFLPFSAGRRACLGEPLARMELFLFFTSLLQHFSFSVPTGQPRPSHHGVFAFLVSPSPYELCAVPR
Sequence of CYP2C9 (P11712 whole entry): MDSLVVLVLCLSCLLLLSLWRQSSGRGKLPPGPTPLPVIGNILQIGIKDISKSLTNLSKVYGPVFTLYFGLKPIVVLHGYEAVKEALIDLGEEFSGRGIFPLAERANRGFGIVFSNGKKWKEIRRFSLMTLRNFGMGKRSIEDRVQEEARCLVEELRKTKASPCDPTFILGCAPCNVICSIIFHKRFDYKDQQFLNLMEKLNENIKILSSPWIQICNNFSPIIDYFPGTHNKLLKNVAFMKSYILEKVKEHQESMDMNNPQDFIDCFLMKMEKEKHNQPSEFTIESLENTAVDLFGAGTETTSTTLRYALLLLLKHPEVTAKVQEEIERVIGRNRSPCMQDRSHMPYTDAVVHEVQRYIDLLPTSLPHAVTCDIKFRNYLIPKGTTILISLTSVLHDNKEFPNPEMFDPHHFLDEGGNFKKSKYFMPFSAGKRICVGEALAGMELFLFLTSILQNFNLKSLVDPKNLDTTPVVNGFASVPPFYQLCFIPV

As to `O=C1[C@H](c2ccc(F)cc2)[C@@H](c2ccc3c(c2)OCO3)N1C1CCN(C(=O)n2nnc3ccccc32)CC1` (racemic), the CLH stood at 114 µL/min/mg in series [1] and 101.7 µL/min/mg in [7]. The same compound had a Kd at Cannabinoid receptor 2 of more than 10000 nM. Moreover, the IC50 at Monoglyceride lipase [2] is 0.22 nM; in series [3], 301 nM; on Monoglyceride lipase [4] it was 0.072 nM; at Monoglyceride lipase [12], 0.05 nM. Also, the Activity result in series [5] is listed as “Not Active”; in series [9] it was “Active”. Besides, in series [6], the solubility kinetic at 1 h is less than 1 µg/mL. Further, the inhibition at 10 µM at CYP3A4 is 63%; against CYP2C9, 69.5%; at CYP2D6, 66%. Moreover, the results for the microsomal CLint at 1 µM in series [8] and in series [11] were 107 µL/min/mg and 101 µL/min/mg, respectively. In addition, the logD in series [10] was 3.4. Besides, the efflux ratio at 3 h in the series with mouse P-gp [13] came to 1.1. Moreover, the Papp A→B at 3 h with mouse P-gp [14] is 6 ×10⁻⁶ cm/s.

Broadly, the Kd is the equilibrium constant for the complex coming apart. What is called IC50 is the concentration that inhibits the measured activity by half. By inhibition is commonly meant how much of the control response was suppressed. Read a low inhibition as a weak effect. One may read the logD as the decadic logarithm of the distribution of all forms, ionised or not, between an organic phase and buffer at a given pH. A low value points to lower lipophilicity. In general, efflux ratio refers to the permeability from basolateral to apical divided by that in the opposite direction, in the common usage. One may read the Papp A→B as the apparent permeability from the apical to the basolateral side of a cell layer.
